According to ChEMBL document CHEMBL1122756, “Synthesis of (E)-5-(3,3,3-trifluoro-1-propenyl)-2'-deoxyuridine and related analogues: potent and unusually selective antiviral activity of (E)-5-(3,3,3-trifluoro-1-propenyl)-2'-deoxyuridine against herpes simplex virus type 1” (1984):
≈ marks a conversion by molar mass, not a printed value.

What was measured:
Human alphaherpesvirus 1 [1] = experiment: Compound was evaluated for antiviral activity against HSV-1(TK-, strain B2006); format: functional
Outline: (§1)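 Herpes stocks grown in primary rabbit kidney (PRK) cells. Confluent PRK cultures were inoculated at 0.03 pfu/cell, and the compound's effect on virus multiplication was measured. The readout is ID99, the concentration that cuts viral yield by 99%.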

Vaccinia virus [2] = experiment: Compound was evaluated for antiviral activity against vaccinia; format: functional, Orthopoxvirus vaccinia
Oryctolagus cuniculus [3] = species on record: Oryctolagus cuniculus; experiment: Concentration of compound required to inhibit [1',2'-3H]dUrd incorporation into host cell DNA by 50% in primary rabbit kidney cell cultures; format: functional; details: read-out: ID50 (the source's name)
Outline: (§2)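 Uptake of radiolabel into DNA was measured in PRK cultures. Input per 10^5 cells was 6 pmol (0.25 µCi) of [1',2'-3H]dUrd for the dUrd line, or 10 pmol (0.38 µCi) of [methyl-3H]dThd for the dThd line. The value is the concentration giving 50% inhibition of incorporation.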

Human alphaherpesvirus 2 = experiment: Compound was evaluated for antiviral activity against HSV-2(strain G); format: functional; outline: as §1
Oryctolagus cuniculus [4] = species on record: Oryctolagus cuniculus; experiment: Concentration of compound required to inhibit [methyl-3H]dThd incorporation into host cell DNA by 50% in primary rabbit kidney cell cultures; format: functional; details: read-out: ID50 (the source's name); outline: as §2
Human alphaherpesvirus 1 [5] = experiment: Compound was evaluated for antiviral activity against HSV-1(strain KOS); format: functional; outline: as §1
Vaccinia virus [6] = experiment: Compound was evaluated for its antiviral activity against vaccinia; format: functional, Orthopoxvirus vaccinia

Structure (SMILES) | ID99 (Human alphaherpesvirus 1 [1]) [µg/mL] | ID99 (Vaccinia virus [2]) [µg/mL] | IC50 (Oryctolagus cuniculus [3]) [µg/mL] | ID99 (Human alphaherpesvirus 2) [µg/mL] | IC50 (Oryctolagus cuniculus [4]) [µg/mL] | ID99 (Human alphaherpesvirus 1 [5]) [µg/mL] | ID99 (Vaccinia virus [6]) [µg/mL]
O=c1[nH]c(=O)n([C@H]2C[C@H](O)[C@@H](CO)O2)cc1/C=C/C(F)(F)F | >100 | >100 | 150 (≈ 465 µM) | 100 | 300 (≈ 931 µM) | 0.03 | –
O=c1[nH]c(=O)n([C@H]2C[C@H](O)[C@@H](CO)O2)cc1I [IDOXURIDINE] | >100 | 0.25 | 0.25 (≈ 0.706 µM) | 0.8 | 1 (≈ 2.82 µM) | 0.1 | –
O=c1[nH]c(=O)n([C@H]2C[C@H](O)[C@@H](CO)O2)cc1C(F)(F)F [TRIFLURIDINE] | 0.4 | 0.12 | 0.01 (≈ 0.0338 µM) | 1.2 | 20 (≈ 67.5 µM) | 0.7 | –
C/C=C/c1cn([C@H]2C[C@H](O)[C@@H](CO)O2)c(=O)[nH]c1=O | >100 | >100 | 40 (≈ 149 µM) | 18 | 25 (≈ 93.2 µM) | 0.15 | –
O=c1[nH]c(=O)n([C@H]2C[C@H](O)[C@@H](CO)O2)cc1/C=C/Br [BRIVUDINE] | >100 | – | 20 (≈ 60 µM) | 3 | 70 (≈ 210 µM) | 0.008 | 22
